From PubChem BioAssay
Shown is part of a subset that was picked to be rich in hits.
Diaph inh CS – diaphorase inhibition or chemical oxidation counter-screen; diaphorase resazurin-to-resorufin fluorescence, NADH, 16 min; bacterial (C. kluyveri) enzyme, not human; inhibition, % at 20 µM; 0.69% of 190,000 active;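 active means primary screen inhibition at 20 µM above a set limit, cut at about 50% in these data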;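 further: plate controls were DMSO with full reaction for no effect and wells lacking NADH for full effect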
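Test system: bacterial diaphorase enzyme (C. kluyveri); Quantity: 0.14 U/mL diaphorase, enzyme working solution; Times: reaction incubation of 16 min at room temperature; Measured by: fluorescence of resorufin formed from resazurin, Ex 544/Em 590 nm; Benchmarks: positive control minus NADH, DMSO neutral control.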
G6PDH counter – L. mesenteroides G6PDH inhibition counter-screen. Purified L. mesenteroides G6PDH, diaphorase/resazurin coupled fluorescence, 45 min. 0.12% of 200,000 active. inhibition, % at 5 µM. AID 1020
Redox H2O2 prof – compounds producing H2O2 with reducing agent – biochemical, NIH compound library profiling, artefact control for MLSCN library redox annotation, primary screen. DTT-dependent redox cycling H2O2, phenol red/HRP absorbance; 100% = 100 µM peroxide control, 0% = buffer. activation, % at 10 µM. 0.03% of 200,000 active;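 active means activation of at least 50% relative to the plate's high and low controls in the primary single-dose screen; inactive means activation below 50%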;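 further: compound incubated with DTT at 0.8 mM final as the reducing agent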
L major viab – reduces viability of Leishmania major promastigotes; resazurin fluorescence viability; inhibition, % at 10 µM; 9% of 200,000 active; AID 1063;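 further: promastigotes grown with compound for 44 hours at 28 °C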
Diaph act CS – counter-screen for diaphorase-based assays: diaphorase activators and chemical reducers; 0.005% of 190,000 active; activation factor at 20 µM; AID 1229; Diaphorase/resazurin coupled assay, resorufin fluorescence, 16 min; stronger effect = higher value; 1 = vehicle wells, 0 = NADH-free wells;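 active means diaphorase activity raised at least twofold by the compound at 20 µM; inactive means activation factor below 2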
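Material: bacterial diaphorase enzyme (C. kluyveri); amount: enzyme 0.07 U/mL final; reagent: NADH substrate 0.114 mM plus resazurin dye 0.1 mM, final; doses: single compound dose of 20 µM, 1% DMSO final; timing: 16 min enzyme reaction, ambient temperature; measured by: fluorescence of resorufin, 544 nm excitation, 590 nm emission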
PfG6PD inh – PfG6PD (Plasmodium falciparum) enzyme inhibition; PfGluPho enzyme, NADPH resazurin-diaphorase fluorescence; inhibition, % at 20 µM; 0.78% of 350,000 active; AID 504690;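 active means inhibition reaching at least a set limit at 20 µM in the primary screen, cut at about 59% in these data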;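 further: 0% = DMSO wells with substrate and 100% = DMSO wells lacking glucose-6-phosphate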
* marks the source's active call; other numbers are inactive results. Unless noted, no stated cut-off is given here; in the data, active means inhibition above about 50%; inactive means the rest.

What do the screens show for `CCOC(=O)c1cnc(-n2nc(C)cc2C)nc1NC1CCCCC1`?
Diaph inh CS: -0.8; G6PDH counter: 3.4; Redox H2O2 prof: 0.1; L major viab: 100.2*; Diaph act CS: 1; PfG6PD inh: 15.8

Results for CCC(CO)NCc1cc(OC)c(OCC(=O)NCCc2ccccc2)cc1Br (stereo not drawn) ?
Diaph inh CS: -1.0; G6PDH counter: 1.4; Redox H2O2 prof: -0.1; L major viab: 96.6*; Diaph act CS: 1; PfG6PD inh: 3.9

Results for COc1cc(CN2CCC(C(=O)N3CCCC(C)C3)CC2)cc(OC)c1O (stereo not drawn) ?
Diaph inh CS: 19.0; G6PDH counter: 52.8*; Redox H2O2 prof: 0.4; L major viab: -3.1; Diaph act CS: 0.8; PfG6PD inh: 8.6

Results for COc1cccc(Cn2cc(N)cn2)c1 ?
G6PDH counter: 13.8; Redox H2O2 prof: -0.2; L major viab: 98.4*; PfG6PD inh: 27.2

Results for O=C(CCN1C(=O)C2C3C=CC(C4CC34)C2C1=O)Oc1ccc(Br)cc1 (stereo not drawn) ?
Diaph inh CS: 11.4; G6PDH counter: 1.5; Redox H2O2 prof: -0.2; L major viab: 3.4; Diaph act CS: 0.9; PfG6PD inh: -7.2

How did COc1cc(C(=O)NNC(=O)c2ccc(F)cc2)ccc1OCC(=O)N1CCOCC1 do in these assays?
PfG6PD inh: -25.7

What do the screens show for `Cc1ccccc1Nc1nc(N)nc(CSCC(=O)Nc2cccc(Br)c2)n1`?
Diaph inh CS: 19.8; G6PDH counter: 1.2; Redox H2O2 prof: 0.4; L major viab: 81.2*; Diaph act CS: 0.8; PfG6PD inh: -20.8

What do the screens show for `Cc1c(N=C2SCC(=O)N2/N=C\c2ccc(Br)cc2)c(=O)n(-c2ccccc2)n1C`?
Diaph inh CS: 5.6; G6PDH counter: -1.5; Redox H2O2 prof: -0.4; L major viab: 76.2*; Diaph act CS: 0.9; PfG6PD inh: -0.4

What do the screens show for `Cn1cc(CNCc2cn(C)nc2-c2ccc(C3CCCCC3)cc2)cn1`?
Diaph inh CS: 20.0; G6PDH counter: 8.2; Redox H2O2 prof: -1.7; L major viab: 93.6*; Diaph act CS: 0.8; PfG6PD inh: 8.5

How did O=C1Nc2ccccc2/C1=C/c1ccccc1F do in these assays?
PfG6PD inh: 23.2

Results for O=C(OCn1ncc(Br)c(Br)c1=O)c1ccccc1Cl ?
Diaph inh CS: 9.0; G6PDH counter: 0.0; Redox H2O2 prof: 0.1; L major viab: 100.5*; Diaph act CS: 0.9; PfG6PD inh: 6.3

What do the screens show for `COc1ccc(NC(=S)N(CCCN2CCC(C)CC2)Cc2cccs2)cc1Cl`?
Diaph inh CS: -0.2; G6PDH counter: 1.3; Redox H2O2 prof: -0.3; L major viab: 99.2*; Diaph act CS: 1; PfG6PD inh: 34.9

What do the screens show for `CC1=CC(C)(C)N2C(=O)C3(C(C#N)=C(N)Oc4cc(C)oc(=O)c43)c3cc(C)cc1c32` (stereo not drawn)?
Redox H2O2 prof: -7.3; L major viab: 91.4*; PfG6PD inh: -9.2

What do the screens show for `CC(C)c1c(C(=O)N/N=C/c2cccc(OCc3ccc(F)cc3)c2)nnn1-c1nonc1N`?
PfG6PD inh: 47.6

Results for CC(C)CC(=O)NC(c1ccccc1)c1c(O)ccc2ccccc12 (stereo not drawn) ?
PfG6PD inh: 2.2

Results for CC(=O)c1cccc(NC(=S)NC(=O)c2ccc(Cl)cc2)c1 ?
Diaph inh CS: 12.9; G6PDH counter: -4.0; Redox H2O2 prof: 0.0; L major viab: -5.9; Diaph act CS: 0.9; PfG6PD inh: 7.4

Results for CCOC(=O)c1sc2c(c1C)c(=O)n(Cc1ccccc1)c(=O)n2CCN(C)C ?
PfG6PD inh: 6.4

Results for Cn1c(/C=N/O)nc2ccccc21 ?
PfG6PD inh: -4.8

What do the screens show for `Cc1ccc(C(=O)NC(=S)Nc2ccc(S(=O)(=O)N(C)c3ccccc3)cc2)cc1`?
Diaph inh CS: 6.6; G6PDH counter: -0.8; Redox H2O2 prof: 0.2; L major viab: -1.8; Diaph act CS: 0.9; PfG6PD inh: 6.4

How did CCOC(=O)C1(Cc2ccccc2C(F)(F)F)CCN(C2CCN(C(C)C)CC2)CC1 do in these assays?
Diaph inh CS: 6.2; G6PDH counter: 7.7; Redox H2O2 prof: 0.0; L major viab: 99.0*; Diaph act CS: 0.9; PfG6PD inh: -2.7

Results for COc1cc(NC(=O)c2ccc(Cl)cc2)c(Cl)cc1NC(=O)c1cccnc1 ?
PfG6PD inh: 10.1

What do the screens show for `CC1=C(C(=O)OCCOC(C)C)C(c2cc3c(cc2Br)OCO3)CC(=O)N1` (stereo not drawn)?
Diaph inh CS: 0.0; G6PDH counter: 3.2; Redox H2O2 prof: -3.5; L major viab: 98.3*; Diaph act CS: 1; PfG6PD inh: -5.2

What do the screens show for `COc1ccc(NC(=O)c2ccccc2N(Cc2ccccc2)S(C)(=O)=O)c(OC)c1`?
PfG6PD inh: -12.4

How did O=C1CN(C(=O)CN2CCCC2)C(c2ccccc2)c2cc(Br)ccc2N1 (stereo not drawn) do in these assays?
Diaph inh CS: 10.1; G6PDH counter: 2.2; Redox H2O2 prof: -1.0; L major viab: 63.5*; Diaph act CS: 0.9; PfG6PD inh: 2.2

What do the screens show for `CCCCCCCCOC(=O)C[N+](C)(C)C/C=C(/C)Cl`?
Diaph inh CS: -6.8; G6PDH counter: 8.0; Redox H2O2 prof: -0.2; L major viab: 67.4*; Diaph act CS: 1.1; PfG6PD inh: -16.9

How did CCSc1nc(-c2ccc(OC)cc2)cc(-c2ccccc2)c1C#N do in these assays?
Diaph inh CS: 20.1; G6PDH counter: -7.3; Redox H2O2 prof: 0.7; L major viab: 0.5; Diaph act CS: 0.8; PfG6PD inh: -0.9
